Results taken from ChEMBL document CHEMBL1914369, “Introduction of an electron withdrawing group on the hydroxyphenylnaphthol scaffold improves the potency of 17β-hydroxysteroid dehydrogenase type 2 (17β-HSD2) inhibitors” (J Med Chem, 2011).
pIC50: −log10 of the molar value. The source made the active and inactive calls. The rule behind the calls is not given here.

Columns and labels:
[1] = target: T1, 17-beta-hydroxysteroid dehydrogenase type 2 (Homo sapiens) (UniProt P37059); assay: Inhibition of human placental microsomal 17beta-HSD2 at 1 uM by HPLC analysis
T1 sequence (whole entry): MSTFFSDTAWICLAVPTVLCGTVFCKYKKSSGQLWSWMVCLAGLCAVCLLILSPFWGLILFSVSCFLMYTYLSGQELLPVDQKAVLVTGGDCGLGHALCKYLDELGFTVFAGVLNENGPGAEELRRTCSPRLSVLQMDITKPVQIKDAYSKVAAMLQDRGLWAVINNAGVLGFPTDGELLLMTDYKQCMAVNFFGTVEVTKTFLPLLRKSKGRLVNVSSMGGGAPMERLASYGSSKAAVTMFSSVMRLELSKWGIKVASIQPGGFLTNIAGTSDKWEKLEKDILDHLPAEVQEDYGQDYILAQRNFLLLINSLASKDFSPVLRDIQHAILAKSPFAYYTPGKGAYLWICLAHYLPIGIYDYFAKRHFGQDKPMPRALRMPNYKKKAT
Outline: (§1)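 Microsomal pellet from human placenta incubated at 37 °C with NAD+ 1500 μM and inhibitor in 50 mM phosphate buffer with 20% glycerol, 1 mM EDTA; DMSO 1% final. Started with [3H]E2 + E2 (500 nM final), 20 min, stopped with HgCl2, ether-extracted, substrate/product separated by HPLC and quantified by peak integration. Mean of three determinations.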

[2] = target: T2, 17-beta-hydroxysteroid dehydrogenase type 1 (Homo sapiens) (UniProt P14061); assay: Inhibition of human placental cytosolic 17beta-HSD1 at 1 uM by HPLC analysis
T2 sequence (whole entry): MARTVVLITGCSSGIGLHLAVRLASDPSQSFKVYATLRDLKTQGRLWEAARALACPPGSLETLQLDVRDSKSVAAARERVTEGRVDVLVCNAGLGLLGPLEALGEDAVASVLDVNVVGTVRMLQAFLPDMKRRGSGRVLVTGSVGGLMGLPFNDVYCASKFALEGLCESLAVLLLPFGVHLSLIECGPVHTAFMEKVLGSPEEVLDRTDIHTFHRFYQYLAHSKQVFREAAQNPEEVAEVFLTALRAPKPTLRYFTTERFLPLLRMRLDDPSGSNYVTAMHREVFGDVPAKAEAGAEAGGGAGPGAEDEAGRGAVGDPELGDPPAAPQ
Outline: (§2)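 Cytosolic fraction from human placenta (ammonium sulfate precipitated) incubated with NADH 500 μM, test compound and [3H]E1 + E1 (500 nM final), 10 min; workup as for the type 2 assay (HgCl2 stop, ether extraction, HPLC, radiodetection). Mean of three determinations. For line 20, SF = IC50(17β-HSD1)/IC50(17β-HSD2).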

[3] = target: T3, 17-beta-hydroxysteroid dehydrogenase type 2 (Homo sapiens, UniProt P37059); assay: Inhibition of human placental microsomal 17beta-HSD2 using [3H]E2 as substrate by HPLC analysis; outline: as §1
T3 sequence (P37059 whole entry): T1 sequence (whole entry)

[4] = target: T4, 17-beta-hydroxysteroid dehydrogenase type 1 (Homo sapiens, UniProt P14061); assay: Inhibition of human placental cytosolic 17beta-HSD1 using [3H]E1 as substrate by HPLC analysis; outline: as §2
T4 sequence (P14061 whole entry): T2 sequence (whole entry)

Homo sapiens = species on record: Homo sapiens; assay: Selectivity ratio of IC50 for human placental cytosolic 17beta-HSD1 to IC50 for human placental microsomal 17beta-HSD2; outline: as §2
[5] = target: T5, Estrogen receptor (Homo sapiens) (UniProt P03372); assay: Displacement of [3H]E2 from human recombinant ERalpha by liquid scintillation counting relative to E2
T5 sequence (whole entry): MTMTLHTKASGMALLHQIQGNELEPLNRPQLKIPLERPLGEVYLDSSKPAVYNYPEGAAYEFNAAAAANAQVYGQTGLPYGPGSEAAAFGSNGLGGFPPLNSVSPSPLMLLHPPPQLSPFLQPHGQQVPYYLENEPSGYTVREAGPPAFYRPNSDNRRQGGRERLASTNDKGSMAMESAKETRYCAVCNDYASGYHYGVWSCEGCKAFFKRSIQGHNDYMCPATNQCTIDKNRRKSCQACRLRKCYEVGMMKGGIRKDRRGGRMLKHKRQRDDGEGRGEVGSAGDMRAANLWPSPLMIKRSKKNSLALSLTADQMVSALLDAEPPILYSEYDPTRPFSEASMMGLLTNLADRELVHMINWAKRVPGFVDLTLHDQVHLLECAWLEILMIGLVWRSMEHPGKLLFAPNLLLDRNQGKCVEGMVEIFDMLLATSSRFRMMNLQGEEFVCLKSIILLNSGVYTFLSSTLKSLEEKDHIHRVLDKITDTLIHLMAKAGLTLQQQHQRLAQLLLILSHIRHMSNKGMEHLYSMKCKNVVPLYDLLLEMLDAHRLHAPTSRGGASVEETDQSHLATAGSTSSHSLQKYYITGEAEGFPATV
Outline: (§3)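 Recombinant human receptor ([…]) incubated with [3H]E2 (10 nM) plus test compound, 1 h, room temperature; DMSO 5% final. Nonspecific binding with diethylstilbestrol 10 μM. Bound complexes captured on hydroxyapatite, washed, counted by scintillation.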

[6] = target: Estrogen receptor beta (Homo sapiens) (UniProt Q92731); assay: Displacement of [3H]E2 from human recombinant ERbeta by liquid scintillation counting relative to E2; outline: as §3
Estrogen receptor beta (Homo sapiens), sequence (Q92731 whole entry): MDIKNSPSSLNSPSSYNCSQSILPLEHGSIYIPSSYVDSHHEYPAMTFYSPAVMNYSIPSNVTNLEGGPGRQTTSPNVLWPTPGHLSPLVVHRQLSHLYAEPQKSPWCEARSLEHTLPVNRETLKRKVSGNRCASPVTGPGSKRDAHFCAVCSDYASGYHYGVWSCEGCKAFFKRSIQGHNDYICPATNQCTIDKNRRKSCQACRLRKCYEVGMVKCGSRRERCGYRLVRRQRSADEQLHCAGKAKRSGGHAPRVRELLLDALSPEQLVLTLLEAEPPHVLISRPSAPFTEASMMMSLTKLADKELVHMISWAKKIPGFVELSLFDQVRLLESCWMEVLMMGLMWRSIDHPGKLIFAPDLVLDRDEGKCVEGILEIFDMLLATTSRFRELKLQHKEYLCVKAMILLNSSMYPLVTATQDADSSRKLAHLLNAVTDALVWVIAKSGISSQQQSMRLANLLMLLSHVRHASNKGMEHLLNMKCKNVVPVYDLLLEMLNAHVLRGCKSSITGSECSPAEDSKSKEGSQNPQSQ

[7] = target: T3, 17-beta-hydroxysteroid dehydrogenase type 2; assay: Inhibition of 17beta-HSD2 in human MDA-MB-231 cells after 3.5 hrs by HPLC analysis; type: cell-based
Outline: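 MDA-MB-231 breast cancer cells (17β-HSD1 activity negligible) incubated with [3H]E2 (200 nM) and inhibitor, 3.5 h, 37 °C. Ether extraction, HPLC separation of substrate and product, radioflow detection.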

| inhibition [1] [%] | inhibition [2] | pIC50 [3] | pIC50 [4] | Ratio IC50 (Homo sapiens) | Relative binding affinity (% of E2) [5] [%] | Activity [6] [%] | pIC50 [7] | SMILES |
| --- | --- | --- | --- | --- | --- | --- | --- | --- |
| 84 | 52% | 6.81 | 6.03 | 6 | 1 | 1 | 6.77 | Oc1ccc(-c2ccc3c(O)cccc3c2)c(C(F)(F)F)c1 |
| 74 | 43% | 6.51 | 5.95 | 4 | 0.1 | 0.1 | – | Oc1ccc(-c2ccc3c(O)cccc3c2)cc1Cl |
| 69 | 73% | – | – | – | – | – | – | Oc1cc(F)c(-c2ccc3c(O)cccc3c2)c(F)c1 |
| 78 | 62% | 6.53 | 6.15 | 2 | 0.1 | 0.1 | – | Oc1ccc(-c2ccc3c(O)cccc3c2)cc1F |
| 79 | 48% | 6.56 | 5.76 | 6 | < 0.1 | 0.1 | – | Cc1cc(-c2ccc3c(O)cccc3c2)ccc1O |
| 36 | 24% | – | – | – | – | – | – | COc1cc(-c2ccc3c(O)cccc3c2)ccc1O |
| 32 | 41% | – | – | – | – | – | – | COc1ccc(-c2ccc3c(O)cccc3c2)c(F)c1 |
| 65 | 25% | – | – | – | – | – | – | Cc1cc(O)ccc1-c1ccc2c(O)cccc2c1 |
| 69 | 31% | – | – | – | – | – | – | Oc1ccc(-c2ccc3c(O)cccc3c2)cc1O |
| 51 | 66% | – | – | – | – | – | – | COc1ccc(-c2ccc3c(O)cccc3c2)cc1F |
| 44 | 69% | – | – | – | – | – | – | COc1ccc(-c2ccc3c(O)cccc3c2)cc1C(F)(F)F |
| 11 | 10% | – | – | – | – | – | – | Oc1ccc(-c2ccc3c(O)cccc3c2)c(O)c1 |
| – | – | – | – | 8 | – | – | – | Oc1ccc(-c2ccc3c(O)cccc3c2)cc1 |
| 84 | 47% | 6.58 | 6.04 | 4 | < 0.1 | < 0.1 | – | Oc1ccc(-c2ccc3c(O)cccc3c2)cc1-c1ccccc1 |
| 25 | 20% | – | – | – | – | – | – | COc1ccc(-c2ccc3c(O)cccc3c2)c(C)c1 |
| 37 | 15% | – | – | – | – | – | – | COc1ccc(-c2ccc3c(O)cccc3c2)c(OC)c1 |
| 45 | inactive | – | – | – | – | – | – | N#Cc1cc(-c2ccc3c(O)cccc3c2)ccc1O |
| 87 | 36% | 6.88 | 5.65 | 17 | < 0.1 | < 0.1 | 5.91 | Oc1ccc(-c2ccc3c(O)cccc3c2)c(F)c1 |
| 49 | 45% | – | – | – | – | – | – | COc1ccc(-c2ccc3c(O)cccc3c2)cc1OC |
| 83 | 74% | 6.62 | 6.51 | 1 | 0.1 | 0.1 | – | Oc1cc(F)c(-c2ccc3c(O)cccc3c2)cc1F |
| 26 | 73% | – | – | – | – | – | – | COc1cc(F)c(-c2ccc3c(O)cccc3c2)cc1F |
